Laboratory results from ChEMBL document CHEMBL1629700, “Assessment of oritavancin serum protein binding across species” (Antimicrob Agents Chemother, 2010).
In brackets after ≈: the same amount, converted by molar mass.

How the values were obtained:
[1] = Plasma protein binding in human at 1 to 91 ug/ml by DCC adsorption method; type: ADME, cell-free; conditions: read-out: PB (converted)
[2] = Plasma protein binding in rat; type: ADME, cell-free; conditions: read-out: PPB
Staphylococcus aureus [3] = assay: Ratio of MIC for Staphylococcus aureus ATCC 29213 grown in CAMHB medium in presence of 95% dog serum to MIC for Staphylococcus aureus ATCC 29213 in presence of 95% dog serum ultrafiltrate; type: functional
Outline: (§1)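 The fold increase is the mean arithmetic broth microdilution MIC in 95% serum (plus 5% CAMHB) divided by the mean MIC in 95% serum ultrafiltrate (plus 5% CAMHB). The ultrafiltrate was prepared with a 50 kDa cutoff that excludes albumin. Replicates were 8 per condition, or 4 to 8 for mouse. The same data give % bound = (1 − MIC ultrafiltrate/MIC serum) × 100.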

Staphylococcus aureus [4] = assay: Antibacterial activity against Staphylococcus aureus ATCC 29213 grown in CAMHB medium by broth microdilution method in presence of 0.002% polysorbate 80 and 95% rat serum; type: functional
Outline: (§2)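 Broth microdilution with arithmetic drug dilutions prepared in CAMHB containing 0.002% polysorbate-80. Test medium was 95% pooled serum or 95% serum ultrafiltrate plus 5% CAMHB. Ultrafiltrate was made on 50 kDa cutoff ultrafilters, which exclude albumin. Means came from 8 replicates for human, rat and dog, and from 4 to 8 replicates for mouse.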

Staphylococcus aureus [5] = assay: Antibacterial activity against Staphylococcus aureus ATCC 29213 grown in CAMHB medium by broth microdilution method in presence of 0.002% polysorbate 80 and 95% mouse serum ultrafiltrate; type: functional; outline: as §2
Staphylococcus aureus [6] = assay: Ratio of MIC for Staphylococcus aureus ATCC 29213 grown in CAMHB medium in presence of 95% mouse serum to MIC for Staphylococcus aureus ATCC 29213 in presence of 95% mouse serum ultrafiltrate; type: functional; outline: as §1
Staphylococcus aureus [7] = assay: Ratio of MIC for Staphylococcus aureus ATCC 29213 grown in CAMHB medium in presence of 95% rat serum to MIC for Staphylococcus aureus ATCC 29213 in presence of 95% rat serum ultrafiltrate; type: functional; outline: as §1
Staphylococcus aureus [8] = assay: Antibacterial activity against Staphylococcus aureus ATCC 29213 grown in CAMHB medium by broth microdilution method in presence of 0.002% polysorbate 80 and 95% mouse serum; type: functional; outline: as §2
Staphylococcus aureus [9] = assay: Antibacterial activity against Staphylococcus aureus ATCC 29213 grown in CAMHB medium by broth microdilution method in presence of 0.002% polysorbate 80 and 95% human serum ultrafiltrate; type: functional; outline: as §2
Staphylococcus aureus [10] = assay: Antibacterial activity against Staphylococcus aureus ATCC 29213 grown in CAMHB medium by broth microdilution method in presence of 0.002% polysorbate 80 and 95% human serum; type: functional; outline: as §2
Staphylococcus aureus [11] = assay: Ratio of MIC for Staphylococcus aureus ATCC 29213 grown in CAMHB medium in presence of 95% human serum to MIC for Staphylococcus aureus ATCC 29213 in presence of 95% human serum ultrafiltrate; type: functional; outline: as §1
Staphylococcus aureus [12] = assay: Antibacterial activity against Staphylococcus aureus ATCC 29213 grown in CAMHB medium by broth microdilution method in presence of 0.002% polysorbate 80 and 95% dog serum ultrafiltrate; type: functional; outline: as §2
Staphylococcus aureus [13] = assay: Antibacterial activity against Staphylococcus aureus ATCC 29213 grown in CAMHB medium by broth microdilution method in presence of 0.002% polysorbate 80; type: functional
Outline: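 Broth microdilution per CLSI M7-A8 in cation-adjusted Mueller-Hinton broth with 0.002% polysorbate-80. Arithmetic dilution steps of 0.5 μg/ml from 3 to 1 μg/ml, 0.1 μg/ml from 1 to 0.3, 0.05 μg/ml from 0.3 to 0.1, and 0.01 μg/ml from 0.1 to 0.04 μg/ml. Mean of 8 replicates.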

[14] = Plasma protein binding in human by broth microdilution method; type: ADME, cell-free; conditions: read-out: PPB (converted)
Albumin = Albumin (Homo sapiens, UniProt P02768); assay: Binding affinity to human serum albumin at 0.2 ug/ml; type: ADME
Staphylococcus aureus [15] = assay: Antibacterial activity against Staphylococcus aureus ATCC 29213 grown in CAMHB medium by broth microdilution method in presence of 0.002% polysorbate 80 and 95% rat serum ultrafiltrate; type: functional; outline: as §2
Staphylococcus aureus [16] = assay: Antibacterial activity against Staphylococcus aureus ATCC 29213 grown in CAMHB medium by broth microdilution method in presence of 0.002% polysorbate 80 and 95% dog serum; type: functional; outline: as §2
Staphylococcus aureus [17] = assay: Antibacterial activity against Staphylococcus aureus ATCC 29213 grown in CAMHB medium by broth microdilution method in presence of 95% human serum; type: functional
Outline: (§3)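 Broth microdilution MIC run in a matrix of 95% pooled serum, or 95% serum ultrafiltrate (50 kDa cutoff filter, albumin excluded), plus 5% CAMHB. Drug dilution steps were arithmetic and prepared in CAMHB. Means came from 8 replicates per condition (mouse 4 to 8). Dog serum came from beagles.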

Staphylococcus aureus [18] = assay: Antibacterial activity against Staphylococcus aureus ATCC 29213 grown in CAMHB medium by broth microdilution method in presence of 95% dog serum; type: functional; outline: as §3
Staphylococcus aureus [19] = assay: Antibacterial activity against Staphylococcus aureus ATCC 29213 grown in CAMHB medium by broth microdilution method in presence of 95% mouse serum; type: functional; outline: as §3
Staphylococcus aureus [20] = assay: Antibacterial activity against Staphylococcus aureus ATCC 29213 grown in CAMHB medium by broth microdilution method in presence of 95% rat serum ultrafiltrate; type: functional; outline: as §3
Serum = assay: (§4) Protein binding in mouse serum by broth microdilution method; type: ADME, cell-free
Outline: (§5)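 Pooled serum (dog: beagle) and its ultrafiltrate (50 kDa cutoff, excludes albumin) were used. Broth microdilution MICs against S. aureus ATCC 29213 were read with arithmetic drug dilutions, made in CAMHB with 0.002% polysorbate-80, in 95% serum or 95% ultrafiltrate plus 5% CAMHB. % bound = (1 − mean MIC ultrafiltrate/mean MIC serum) × 100. Human, rat and dog used 8 replicates; mouse used 4–8.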

Staphylococcus aureus [21] = assay: Antibacterial activity against Staphylococcus aureus ATCC 29213 grown in CAMHB medium by broth microdilution method; type: functional
Outline: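 MIC determined by broth microdilution under CLSI M7-A8 conditions in cation-adjusted Mueller-Hinton broth, using arithmetic drug dilution steps.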

Staphylococcus aureus [22] = assay: Antibacterial activity against Staphylococcus aureus ATCC 29213 grown in CAMHB medium by broth microdilution method in presence of 95% mouse serum ultrafiltrate; type: functional; outline: as §3
Staphylococcus aureus [23] = assay: Antibacterial activity against Staphylococcus aureus ATCC 29213 grown in CAMHB medium by broth microdilution method in presence of 95% human serum ultrafiltrate; type: functional; outline: as §3
[24] = Protein binding in rat serum by broth microdilution method; type: ADME, cell-free; conditions: read-out: PB (converted); outline: as §5
[25] = Protein binding in dog serum by broth microdilution method; type: ADME, cell-free, Canis lupus familiaris; conditions: read-out: PB (converted); outline: as §5
[26] = Protein binding in human serum by broth microdilution method; type: ADME, cell-free; conditions: read-out: PB (converted); outline: as §5
Staphylococcus aureus [27] = assay: Antibacterial activity against Staphylococcus aureus ATCC 29213 grown in CAMHB medium by broth microdilution method in presence of 95% rat serum; type: functional; outline: as §3
Staphylococcus aureus [28] = assay: Antibacterial activity against Staphylococcus aureus ATCC 29213 grown in CAMHB medium by broth microdilution method in presence of 95% dog serum ultrafiltrate; type: functional; outline: as §3
Staphylococcus aureus [29] = assay: Antibacterial activity against Staphylococcus aureus ATCC 29213 grown in CAMHB medium by broth microdilution method in presence of 50 ug/ml CaCl2 and 95% rat serum; type: functional
Outline: (§6)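 Broth microdilution MIC run in a matrix of 95% pooled serum, or 95% ultrafiltrate of that serum (50 kDa cutoff, albumin excluded), plus 5% CAMHB. Arithmetic dilutions ran from 20 to 0.3 μg/ml in CAMHB with 50 μg/ml CaCl2. Means came from 8 replicates (mouse 4 to 8). Beagle dog serum was used for dog.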

Staphylococcus aureus [30] = assay: Antibacterial activity against Staphylococcus aureus ATCC 29213 grown in CAMHB medium by broth microdilution method in presence of 50 ug/ml CaCl2; type: functional
Outline: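 Broth microdilution per CLSI M7-A8 in cation-adjusted Mueller-Hinton broth with 50 μg/ml CaCl2. Arithmetic dilution steps of 5 μg/ml from 20 to 10 μg/ml, 1 μg/ml from 10 to 2, 0.5 μg/ml from 2 to 1, and 0.1 μg/ml from 1 to 0.3 μg/ml. Mean of 8 replicates.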

Staphylococcus aureus [31] = assay: Antibacterial activity against Staphylococcus aureus ATCC 29213 grown in CAMHB medium by broth microdilution method in presence of 50 ug/ml CaCl2 and 95% rat serum ultrafiltrate; type: functional; outline: as §6
Staphylococcus aureus [32] = assay: Antibacterial activity against Staphylococcus aureus ATCC 29213 grown in CAMHB medium by broth microdilution method in presence of 50 ug/ml CaCl2 and 95% dog serum ultrafiltrate; type: functional; outline: as §6
Staphylococcus aureus [33] = assay: Antibacterial activity against Staphylococcus aureus ATCC 29213 grown in CAMHB medium by broth microdilution method in presence of 50 ug/ml CaCl2 and 95% dog serum; type: functional; outline: as §6
[34] = as §4; type: ADME, cell-free; conditions: read-out: PB (converted); outline: as §5
Staphylococcus aureus [35] = assay: Antibacterial activity against Staphylococcus aureus ATCC 29213 grown in CAMHB medium by broth microdilution method in presence of 50 ug/ml CaCl2 and 95% human serum ultrafiltrate; type: functional; outline: as §6
Staphylococcus aureus [36] = assay: Antibacterial activity against Staphylococcus aureus ATCC 29213 grown in CAMHB medium by broth microdilution method in presence of 50 ug/ml CaCl2 and 95% mouse serum; type: functional; outline: as §6
Staphylococcus aureus [37] = assay: Antibacterial activity against Staphylococcus aureus ATCC 29213 grown in CAMHB medium by broth microdilution method in presence of 50 ug/ml CaCl2 and 95% mouse serum ultrafiltrate; type: functional; outline: as §6
Staphylococcus aureus [38] = assay: Antibacterial activity against Staphylococcus aureus ATCC 29213 grown in CAMHB medium by broth microdilution method in presence of 50 ug/ml CaCl2 and 95% human serum; type: functional; outline: as §6

Chain of Albumin (P02768 whole entry): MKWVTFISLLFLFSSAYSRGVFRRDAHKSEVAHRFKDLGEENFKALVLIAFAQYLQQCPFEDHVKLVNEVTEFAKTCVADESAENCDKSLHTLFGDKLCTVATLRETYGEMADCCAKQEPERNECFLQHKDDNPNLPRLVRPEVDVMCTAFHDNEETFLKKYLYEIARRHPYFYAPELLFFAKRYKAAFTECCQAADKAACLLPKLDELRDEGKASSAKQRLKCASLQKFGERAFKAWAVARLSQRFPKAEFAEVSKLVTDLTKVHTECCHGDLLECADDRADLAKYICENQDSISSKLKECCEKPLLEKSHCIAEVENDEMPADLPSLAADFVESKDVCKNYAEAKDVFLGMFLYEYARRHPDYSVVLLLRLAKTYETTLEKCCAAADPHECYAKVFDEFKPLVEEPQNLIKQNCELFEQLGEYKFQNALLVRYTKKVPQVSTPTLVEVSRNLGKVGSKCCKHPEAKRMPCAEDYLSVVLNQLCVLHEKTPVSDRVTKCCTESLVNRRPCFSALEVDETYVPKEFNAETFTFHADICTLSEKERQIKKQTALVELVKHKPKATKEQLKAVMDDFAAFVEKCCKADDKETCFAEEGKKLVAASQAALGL

CN[C@H](CC(C)C)C(=O)N[C@H]1C(=O)N[C@@H](CC(N)=O)C(=O)N[C@H]2C(=O)N[C@H]3C(=O)N[C@H](C(=O)N[C@H](C(=O)O)c4cc(O)cc(O)c4-c4cc3ccc4O)[C@H](O[C@H]3C[C@](C)(N)[C@@H](O)[C@H](C)O3)c3ccc(c(Cl)c3)Oc3cc2cc(c3O[C@@H]2O[C@H](CO)[C@@H](O)[C@H](O)[C@H]2O[C@H]2C[C@](C)(NCc3ccc(-c4ccc(Cl)cc4)cc3)[C@@H](O)[C@H](C)O2)Oc2ccc(cc2Cl)[C@H]1O [ORITAVANCIN]
fraction unbound [1]: 0.143 | fraction unbound [2]: < 0.2 | Ratio (Staphylococcus aureus [3]): 7.8 | MIC (Staphylococcus aureus [4]): 0.313 µg/mL | MIC (Staphylococcus aureus [5]): 0.079 µg/mL | Ratio (Staphylococcus aureus [6]): 6.8 | Ratio (Staphylococcus aureus [7]): 5.7 | MIC (Staphylococcus aureus [8]): 0.538 µg/mL | MIC (Staphylococcus aureus [9]): 0.14 µg/mL | MIC (Staphylococcus aureus [10]): 0.775 µg/mL | Ratio (Staphylococcus aureus [11]): 5.5 | MIC (Staphylococcus aureus [12]): 0.061 µg/mL | MIC (Staphylococcus aureus [13]): 0.08 µg/mL | fraction unbound [14]: 0.125 | fraction unbound at 0.2 ug/ml (Albumin): 0.21 | MIC (Staphylococcus aureus [15]): 0.055 µg/mL | MIC (Staphylococcus aureus [16]): 0.475 µg/mL

CO/N=C(\C(=O)N[C@@H]1C(=O)N2C(C(=O)O)=C(CSc3nc(=O)c(O)nn3C)CS[C@H]12)c1csc(N)n1 [CEFTRIAXONE]
MIC (Staphylococcus aureus [17]): 38.8 µg/mL | MIC (Staphylococcus aureus [18]): 1.38 µg/mL | MIC (Staphylococcus aureus [19]): 6 µg/mL | Ratio (Staphylococcus aureus [3]): 1.3 | MIC (Staphylococcus aureus [20]): 3.88 µg/mL | Protein binding (Serum): 37.5% | MIC (Staphylococcus aureus [21]): 3.5 µg/mL (≈ 6.31 µM) | Ratio (Staphylococcus aureus [6]): 1.6 | MIC (Staphylococcus aureus [22]): 3.75 µg/mL | MIC (Staphylococcus aureus [23]): 2.88 µg/mL | fraction unbound [24]: 0.66 | fraction unbound [25]: 0.791 | Ratio (Staphylococcus aureus [7]): 1.5 | fraction unbound [26]: 0.074 | MIC (Staphylococcus aureus [27]): 5.88 µg/mL | Ratio (Staphylococcus aureus [11]): 13.5 | MIC (Staphylococcus aureus [28]): 1.09 µg/mL

CCCCCCCCCC(=O)N[C@@H](Cc1c[nH]c2ccccc12)C(=O)N[C@H](CC(N)=O)C(=O)N[C@@H](CC(=O)O)C(=O)N[C@@H]1C(=O)NCC(=O)N[C@@H](CCCN)C(=O)N[C@@H](CC(=O)O)C(=O)N[C@H](C)C(=O)N[C@@H](CC(=O)O)C(=O)NCC(=O)N[C@H](CO)C(=O)N[C@@H]([C@H](C)CC(=O)O)C(=O)N[C@@H](CC(=O)c2ccccc2N)C(=O)O[C@@H]1C
MIC (Staphylococcus aureus [29]): 1.56 µg/mL | MIC (Staphylococcus aureus [30]): 0.975 µg/mL | MIC (Staphylococcus aureus [31]): 0.538 µg/mL | Ratio (Staphylococcus aureus [3]): 3.9 | MIC (Staphylococcus aureus [32]): 0.638 µg/mL | MIC (Staphylococcus aureus [33]): 2.5 µg/mL | fraction unbound [34]: 0.24 | MIC (Staphylococcus aureus [35]): 0.513 µg/mL | Ratio (Staphylococcus aureus [6]): 4.2 | fraction unbound [24]: 0.344 | fraction unbound [25]: 0.255 | MIC (Staphylococcus aureus [36]): 12.5 µg/mL | Ratio (Staphylococcus aureus [7]): 2.9 | fraction unbound [26]: 0.171 | Ratio (Staphylococcus aureus [11]): 5.8 | MIC (Staphylococcus aureus [37]): 3 µg/mL | MIC (Staphylococcus aureus [38]): 3 µg/mL
